Measured values: PMC11293336 (Cell Reports Medicine, 2024)

Legend:
[1] = test system: patients with recurrent high-grade glioma; experiment: Dose-limiting toxicities and adverse events of oral terameprocol, GATOR trial; type: in vivo, human
Outline: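 Patients ≥18 y with recurrent supratentorial grade III–IV glioma took oral capsules once daily, days 1–5 every 28 days, fasted; an amended cohort took 6,000 mg/day with a meal within 30 min. 3+3 escalation over 1,200–6,000 mg/day. DLT window was the first 4 weeks: ANC <500/μL, platelets <25,000/μL, febrile neutropenia, hematologic toxicity preventing >80% of dose, grade 3–4 seizure/intracranial hemorrhage, grade 3 QTcF. AEs CTCAE-graded.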

dogs = experiment: 28-day oral toxicity study in dogs; type: in vivo, Beagle Dog; settings: continuous 28-day schedule
[2] = DLT, 2,400 mg/day EXP (expanded dose cohort), N=4
[3] = DLT, 6,000 mg/day with meal, N=4
[4] = related to terameprocol, all cycles, N = 19

**Q.** Which results are given for `COc1ccc(C[C@@H](C)[C@@H](C)Cc2ccc(OC)c(OC)c2)cc1OC` [terameprocol, meso-tetra-O-methyl nordihydroguaiaretic acid]?
**A.** % of patients with DLT per dose level ([1]; 1,200 mg/day, N=3): 0%; % of patients with DLT per dose level ([1]; 2,400 mg/day EXP (expanded dose cohort), N=4): 0%; % of patients with DLT per dose level ([1]; 2,400 mg/day, N=3): 33%; % of patients with DLT per dose level ([1]; 3,600 mg/day, N=3): 0%; % of patients with DLT per dose level ([1]; 6,000 mg/day with meal, N=4): 0%; % of patients with DLT per dose level ([1]; 6,000 mg/day, N=3): 0%; tolerability of oral terameprocol ([1]; 1,200-6,000 mg/day, days 1–5 every 28 days): without major toxicities and generally well tolerated and safe and well tolerated; patients who experienced DLT ([1]; DL2fasted 2,400 mg/day cohort): 1/3; DLT ([1]; DL3fasted 3,600 mg/day, three patients): no DLTs; DLT ([1]; DL4fasted 6,000 mg/day, three patients): no DLTs; DLT ([1]; DL4fed 6,000 mg/day with food): No DLTs; <80% of expected terameprocol dose due to hematologic toxicity ([1]; DLT, 1,200 mg/day, N=3): 0; Febrile neutropenia ([1]; DLT, 1,200 mg/day, N=3): 0; Grade 3–4 non-hematologic toxicity ([1]; DLT, 1,200 mg/day, N=3): 0; Grade 3–4 seizure or intracranial hemorrhage ([1]; DLT, 1,200 mg/day, N=3): 0; Platelets <25,000/mm^3 ([1]; DLT, 1,200 mg/day, N=3): 0; <80% of expected terameprocol dose due to hematologic toxicity [1, 2]: 0; Febrile neutropenia [1, 2]: 0; Grade 3–4 non-hematologic toxicity [1, 2]: 0; Grade 3–4 seizure or intracranial hemorrhage [1, 2]: 0; Platelets <25,000/mm^3 [1, 2]: 0; <80% of expected terameprocol dose due to hematologic toxicity ([1]; DLT, 2,400 mg/day, N=3): 0; Febrile neutropenia ([1]; DLT, 2,400 mg/day, N=3): 0; Grade 3–4 non-hematologic toxicity ([1]; DLT, 2,400 mg/day, N=3): 1; Grade 3–4 seizure or intracranial hemorrhage ([1]; DLT, 2,400 mg/day, N=3): 0; Platelets <25,000/mm^3 ([1]; DLT, 2,400 mg/day, N=3): 0; <80% of expected terameprocol dose due to hematologic toxicity ([1]; DLT, 3,600 mg/day, N=3): 0; Febrile neutropenia ([1]; DLT, 3,600 mg/day, N=3): 0; Grade 3–4 non-hematologic toxicity ([1]; DLT, 3,600 mg/day, N=3): 0; Grade 3–4 seizure or intracranial hemorrhage ([1]; DLT, 3,600 mg/day, N=3): 0; Platelets <25,000/mm^3 ([1]; DLT, 3,600 mg/day, N=3): 0; <80% of expected terameprocol dose due to hematologic toxicity [1, 3]: 0; Febrile neutropenia [1, 3]: 0; Grade 3–4 non-hematologic toxicity [1, 3]: 0; Grade 3–4 seizure or intracranial hemorrhage [1, 3]: 0; Platelets <25,000/mm^3 [1, 3]: 0; <80% of expected terameprocol dose due to hematologic toxicity ([1]; DLT, 6,000 mg/day, N=3): 0; Febrile neutropenia ([1]; DLT, 6,000 mg/day, N=3): 0; Grade 3–4 non-hematologic toxicity ([1]; DLT, 6,000 mg/day, N=3): 0; Grade 3–4 seizure or intracranial hemorrhage ([1]; DLT, 6,000 mg/day, N=3): 0; Platelets <25,000/mm^3 ([1]; DLT, 6,000 mg/day, N=3): 0; patients off treatment due to toxicity ([1]; all dose levels): No patients; DLT ([1]; dose expansion at DL2fasted 2,400 mg/day, three additional patients): no additional DLTs; Alanine aminotransferase increased, Grade 1 [1, 4]: 2 (10.5%) No. of patients (%); Alanine aminotransferase increased, Total [1, 4]: 2 (10.5%) No. of patients (%); Anemia, Grade 1 [1, 4]: 4 (21.1%) No. of patients (%); Anemia, Total [1, 4]: 4 (21.1%) No. of patients (%); Anorexia, Grade 1 [1, 4]: 2 (10.5%) No. of patients (%); Anorexia, Grade 2 [1, 4]: 1 (5.3%) No. of patients (%); Anorexia, Total [1, 4]: 3 (15.8%) No. of patients (%); Arthralgia, Grade 1 [1, 4]: 1 (5.3%) No. of patients (%); Arthralgia, Total [1, 4]: 1 (5.3%) No. of patients (%); Aspartate aminotransferase increased, Grade 1 [1, 4]: 1 (5.3%) No. of patients (%); Aspartate aminotransferase increased, Total [1, 4]: 1 (5.3%) No. of patients (%); Blood bilirubin increased, Grade 1 [1, 4]: 1 (5.3%) No. of patients (%); Blood bilirubin increased, Total [1, 4]: 1 (5.3%) No. of patients (%); Constipation, Grade 1 [1, 4]: 1 (5.3%) No. of patients (%); Constipation, Total [1, 4]: 1 (5.3%) No. of patients (%); Diarrhea, Grade 1 [1, 4]: 2 (10.5%) No. of patients (%); Diarrhea, Total [1, 4]: 2 (10.5%) No. of patients (%); Electrocardiogram QT corrected interval prolonged, Grade 3 [1, 4]: 1 (5.3%) No. of patients (%); Electrocardiogram QT corrected interval prolonged, Total [1, 4]: 1 (5.3%) No. of patients (%); Fatigue, Grade 1 [1, 4]: 2 (10.5%) No. of patients (%); Fatigue, Grade 2 [1, 4]: 2 (10.5%) No. of patients (%); Fatigue, Total [1, 4]: 4 (21.1%) No. of patients (%); Fever, Grade 1 [1, 4]: 1 (5.3%) No. of patients (%); Fever, Total [1, 4]: 1 (5.3%) No. of patients (%); Gastrointestinal pain, Grade 1 [1, 4]: 1 (5.3%) No. of patients (%); Gastrointestinal pain, Total [1, 4]: 1 (5.3%) No. of patients (%); Hyperglycemia, Grade 1 [1, 4]: 1(5.3%) No. of patients (%); Hyperglycemia, Total [1, 4]: 1 (5.3%) No. of patients (%); Hyperkalemia, Grade 2 [1, 4]: 1 (5.3%) No. of patients (%); Hyperkalemia, Total [1, 4]: 1 (5.3%) No. of patients (%); Hypernatremia, Grade 1 [1, 4]: 1 (5.3%) No. of patients (%); Hypernatremia, Total [1, 4]: 1 (5.3%) No. of patients (%); Hypertension, Grade 1 [1, 4]: 1 (5.3%) No. of patients (%); Hypertension, Total [1, 4]: 1 (5.3%) No. of patients (%); Hypocalcemia, Grade 1 [1, 4]: 1 (5.3%) No. of patients (%); Hypocalcemia, Total [1, 4]: 1 (5.3%) No. of patients (%); Hypokalemia, Grade 1 [1, 4]: 1 (5.3%) No. of patients (%); Hypomagnesemia, Grade 1 [1, 4]: 3 (15.8%) No. of patients (%); Hypomagnesemia, Grade 2 [1, 4]: 1 (5.3%) No. of patients (%); Hypomagnesemia, Total [1, 4]: 4 (21.1%) No. of patients (%); Hyponatremia, Grade 1 [1, 4]: 3 (15.8%) No. of patients (%); Hyponatremia, Total [1, 4]: 3 (15.8%) No. of patients (%); Hypophosphatemia, Grade 1 [1, 4]: 1 (5.3%) No. of patients (%); Hypophosphatemia, Total [1, 4]: 1 (5.3%) No. of patients (%); Lymphocyte count decreased, Grade 2 [1, 4]: 1 (5.3%) No. of patients (%); Lymphocyte count decreased, Grade 3 [1, 4]: 1 (5.3%) No. of patients (%); Lymphocyte count decreased, Total [1, 4]: 2 (10.5%) No. of patients (%); Mouth sores, Grade 1 [1, 4]: 1 (5.3%) No. of patients (%); Mouth sores, Total [1, 4]: 1 (5.3%) No. of patients (%); Muscle cramp, Grade 1 [1, 4]: 1 (5.3%) No. of patients (%); Muscle cramp, Total [1, 4]: 1 (5.3%) No. of patients (%); Muscle weakness lower limb, Grade 1 [1, 4]: 1 (5.3%) No. of patients (%); Muscle weakness lower limb, Total [1, 4]: 1 (5.3%) No. of patients (%); Nausea, Grade 1 [1, 4]: 3 (15.8%) No. of patients (%); Nausea, Total [1, 4]: 3 (15.8%) No. of patients (%); Platelet count decreased, Grade 1 [1, 4]: 1 (5.3%) No. of patients (%); Platelet count decreased, Total [1, 4]: 1 (5.3%) No. of patients (%); Rash, maculopapular, Grade 1 [1, 4]: 1 (5.3%) No. of patients (%); Rash, maculopapular, Total [1, 4]: 1 (5.3%) No. of patients (%); Vomiting, Grade 1 [1, 4]: 2 (10.5%) No. of patients (%); Vomiting, Total [1, 4]: 2 (10.5%) No. of patients (%); Weight loss, Grade 1 [1, 4]: 1 (5.3%) No. of patients (%); Weight loss, Total [1, 4]: 1 (5.3%) No. of patients (%); tolerability (dogs): well tolerated
